ChEMBL document CHEMBL1152392, “Discovery and optimization of a novel Neuromedin B receptor antagonist” (Bioorg Med Chem Lett, 2009)

Molecular target: T1, Neuromedin-B receptor (Homo sapiens, UniProt P28336)
Experiment: Displacement of [125I]-(D-Tyr0)NMB from human neuromedin B receptor transfected in HEK293 cells
Type: cell-based
Settings: not given
Method in brief: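 Whole-cell competition binding used 1 × 10⁶ HEK293 cells stably transfected with hNMBR, with 150 pM ¹²⁵I-[D-Tyr0]NMB (2200 Ci/mmol), in DMEM for 1 h at room temperature. Bound ligand was separated by filtration and total bound counts were measured. Day-to-day standard error was <30%; well-to-well variability was <10%.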

T1 sequence (P28336 whole entry): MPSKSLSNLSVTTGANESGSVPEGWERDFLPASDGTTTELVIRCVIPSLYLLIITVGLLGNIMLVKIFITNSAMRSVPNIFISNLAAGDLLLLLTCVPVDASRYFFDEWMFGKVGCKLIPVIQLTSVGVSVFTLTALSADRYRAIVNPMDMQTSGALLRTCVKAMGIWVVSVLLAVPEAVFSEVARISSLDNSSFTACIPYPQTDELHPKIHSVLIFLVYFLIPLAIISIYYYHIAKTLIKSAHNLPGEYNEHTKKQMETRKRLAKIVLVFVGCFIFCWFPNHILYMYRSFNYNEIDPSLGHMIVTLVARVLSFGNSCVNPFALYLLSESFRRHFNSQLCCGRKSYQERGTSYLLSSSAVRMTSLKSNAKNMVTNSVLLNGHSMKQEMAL

| Structure (SMILES) | IC50 [nM] |
| --- | --- |
| Cc1ccc2c(c1)NC(c1ccccc1F)C1=C(CC(C)(C)CC1=O)N2 (configuration not stated) | 1300 |
| Cc1ccc2c(c1)NC(c1c(F)cccc1F)C1=C(CC(C)(C)CC1=O)N2 (configuration not stated) | 2500 |
| Cc1ccc2c(c1)NC(c1c(F)cccc1Cl)C1=C(CC(C)(C)CC1=O)N2C (configuration not stated) | 10000 |
| Cc1ccc2c(c1)NC(c1c(F)cccc1Cl)C1=C(CC(c3ccc(N(C)C)cc3)CC1=O)N2 (configuration not stated) | 5400 |
| CC1(C)CC(=O)C2=C(C1)Nc1ccc(OC(F)(F)F)cc1NC2c1c(F)cccc1Cl (configuration not stated) | 1300 |
| COc1ccc(C2CC(=O)C3=C(C2)Nc2ccc(C)cc2NC3c2c(F)cccc2Cl)cc1 (configuration not stated) | 2000 |
| Cc1ccc2c(c1)NC(c1c(F)cccc1Cl)C1=C(CCCC1=O)N2 (configuration not stated) | 1400 |
| COc1ccc2c(c1)NC(c1c(F)cccc1Cl)C1=C(CC(C)(C)CC1=O)N2 (configuration not stated) | 2200 |
| CC1(C)CC(=O)C2=C(C1)Nc1ccc(O)cc1NC2c1c(F)cccc1Cl (configuration not stated) | 10000 |
| COc1ccccc1C1Nc2cc(C)ccc2NC2=C1C(=O)CC(C)(C)C2 (configuration not stated) | 1100 |
| Cc1ccc2c(c1)NC(c1ccccc1)C1=C(CC(C)(C)CC1=O)N2 (configuration not stated) | 6900 |
| CC1(C)CC(=O)C2=C(C1)Nc1ccc(C#N)cc1NC2c1c(F)cccc1Cl (configuration not stated) | 1300 |
| Cc1ccc2c(c1)NC(c1c(F)cccc1Cl)C1=C(CC(c3ccco3)CC1=O)N2 (configuration not stated) | 3000 |
| CC1(C)CC(=O)C2=C(C1)Nc1ccc(C(N)=O)cc1NC2c1c(F)cccc1Cl (configuration not stated) | 10000 |
| Cc1ccc2c(c1)NC(c1c(F)cccc1Cl)C1=C(CCC1=O)N2 (configuration not stated) | 10000 |
| CC1(C)CC(=O)C2=C(C1)Nc1ccc(C(=O)O)cc1NC2c1c(F)cccc1Cl (configuration not stated) | 10000 |
| Cc1ccc2c(c1)NC(c1c(F)cccc1Cl)C1=C(CC(C(C)C)CC1=O)N2 (configuration not stated) | 810 |
| CC1(C)CC(=O)C2=C(C1)Nc1ccc(Cl)cc1NC2c1c(F)cccc1Cl (configuration not stated) | 860 |
| Cc1ccc2c(c1)NC(c1ccccc1C(F)(F)F)C1=C(CC3(CCCC3)CC1=O)N2 (single isomer, unassigned; (-)) | > 10000 |

The next molecules have a lower IC50 than those just listed; values first:

| IC50 [nM] | Structure (SMILES) |
| --- | --- |
| 180 | CCN1c2cc(C)ccc2NC2=C(C(=O)CC(C)(C)C2)C1c1c(F)cccc1Cl (configuration not stated) |
| 450 | Cc1ccc2c(c1)NC(c1c(F)cccc1Cl)C1=C(CC(C)CC1=O)N2 (configuration not stated) |
| 540 | Cc1ccc2c(c1)NC(c1c(F)cccc1C(F)(F)F)C1=C(CC3(CCCC3)CC1=O)N2 (configuration not stated) |
| 300 | Cc1ccc2c(c1)NC(c1c(F)cccc1Cl)C1=C(CC(C)(C)CC1=O)N2 (configuration not stated) |
| 200 | CSc1ccccc1C1Nc2cc(C)ccc2NC2=C1C(=O)CC(C)(C)C2 (configuration not stated) |
| 640 | Cc1ccc2c(c1)NC(c1ccccc1SC(F)(F)F)C1=C(CC3(CCCC3)CC1=O)N2 (configuration not stated) |
| 150 | CCCCN1c2cc(C)ccc2NC2=C(C(=O)CC(C)(C)C2)C1c1c(F)cccc1Cl (configuration not stated) |
| 250 | CSc1ccccc1C1Nc2cc(C)ccc2NC2=C1C(=O)CC1(CCCC1)C2 (configuration not stated) |
| 550 | Cc1ccc2c(c1)NC(c1ccccc1[N+](=O)[O-])C1=C(CC(C)(C)CC1=O)N2 (configuration not stated) |
| 280 | Cc1ccc2c(c1)NC(c1c(F)cccc1Cl)C1=C(CC3(CCCC3)CC1=O)N2 (configuration not stated) |
| 240 | Cc1ccc2c(c1)NC(c1ccccc1Cl)C1=C(CC3(CCCC3)CC1=O)N2 (configuration not stated) |
| 250 | Cc1ccc2c(c1)NC(c1ccccc1C(F)(F)F)C1=C(CC(C)(C)CC1=O)N2 (configuration not stated) |
| 170 | Cc1ccc2c(c1)N(C)C(c1c(F)cccc1Cl)C1=C(CC(C)(C)CC1=O)N2 (configuration not stated) |
| 280 | Cc1ccc2c(c1)NC(c1ccccc1Cl)C1=C(CC(C)(C)CC1=O)N2 (configuration not stated) |
| 370 | CC1(C)CC(=O)C2=C(C1)Nc1ccc(C(F)(F)F)cc1NC2c1c(F)cccc1Cl (configuration not stated) |
| 30 | Cc1ccc2c(c1)NC(c1ccccc1C(F)(F)F)C1=C(CC3(CCCC3)CC1=O)N2 (single isomer, unassigned; (+)) |
| 96 | Cc1ccc2c(c1)NC(c1ccccc1C(F)(F)F)C1=C(CC3(CCCC3)CC1=O)N2 (stereo in doubt; 30) |

Molecular target: Gastrin-releasing peptide receptor (Homo sapiens, UniProt P30550)
Sequence (P30550 whole entry): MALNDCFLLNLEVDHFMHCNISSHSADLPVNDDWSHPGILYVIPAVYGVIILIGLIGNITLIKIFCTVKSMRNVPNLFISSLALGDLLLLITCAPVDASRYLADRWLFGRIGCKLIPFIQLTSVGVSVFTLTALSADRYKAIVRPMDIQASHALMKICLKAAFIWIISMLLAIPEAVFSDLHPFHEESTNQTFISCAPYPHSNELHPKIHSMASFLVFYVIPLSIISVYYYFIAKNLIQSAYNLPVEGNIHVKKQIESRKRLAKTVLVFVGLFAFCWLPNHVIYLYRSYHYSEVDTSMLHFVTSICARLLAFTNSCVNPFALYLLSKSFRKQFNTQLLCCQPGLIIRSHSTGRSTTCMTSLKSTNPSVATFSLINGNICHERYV
Experiment: Inhibition gastrin-releasing peptide receptor
Settings: not given

| IC50 [nM] | Structure (SMILES) |
| --- | --- |
| > 10000 | Cc1ccc2c(c1)NC(c1c(F)cccc1Cl)C1=C(CC(C)(C)CC1=O)N2 (configuration not stated) |

Test system: HEK293
Experiment: Cytotoxicity against HEK293 cells up to 30 uM after 72 hrs by alamar blue assay
Type: cell-based
Settings: human, hek293, 72 h

| Structure (SMILES) | Activity |
| --- | --- |
| Cc1ccc2c(c1)NC(c1ccccc1C(F)(F)F)C1=C(CC3(CCCC3)CC1=O)N2 (single isomer, unassigned; (+)) | Non-toxic |

Test system: HeLa
Experiment: Cytotoxicity against human HeLa cells up to 30 uM after 72 hrs by alamar blue assay
Type: cell-based
Settings: not given
Method in brief: (§1)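 HeLa cells were seeded at 5k per well. Compounds were tested as a 9-point threefold dilution series, with triplicate readings at 0 and 72 h. At each time point Alamar Blue was added for 3 h at 37 °C and fluorescence was read. Relative growth was compared to a DMSO control well for each compound.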

| Structure (SMILES) | Activity |
| --- | --- |
| Cc1ccc2c(c1)NC(c1ccccc1C(F)(F)F)C1=C(CC3(CCCC3)CC1=O)N2 (single isomer, unassigned; (+)) | Non-toxic |

Test system: HeLa
Experiment: Cytotoxicity against human HeLa cells after 72 hrs by alamar blue assay
Type: cell-based
Settings: not given
Method in brief: as §1

| Structure (SMILES) | IC50 [nM] |
| --- | --- |
| Cc1ccc2c(c1)NC(c1ccccc1C(F)(F)F)C1=C(CC3(CCCC3)CC1=O)N2 (single isomer, unassigned; (+)) | > 50000 |

Molecular target: T1, Neuromedin-B receptor
Experiment: Antagonist activity at human neuromedin B receptor transfected in HEK293 cells assessed as inhibition of 1 nM neuromedin B-induced myo-[3H]inositol phosphate accumulation after 60 mins by scintillation proximity assay
Type: functional, cell-based
Settings: not given
Method in brief: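 hNMBR-transfected HEK293 cells (2.5 × 10⁴ per well) were labelled overnight at 37 °C with myo-[³H]inositol in inositol-free DMEM with 25 mM Hepes and 10% dialyzed FBS. Compounds were added in inositol-free DMEM with 0.3% BSA and 10 mM LiCl for 60 min at 37 °C. Cells were lysed in 20 mM formic acid (2 h, 4 °C), and inositol phosphates were captured on RNA-binding SPA beads for 30 min.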

| IC50 [nM] | Structure (SMILES) |
| --- | --- |
| 5500 | Cc1ccc2c(c1)NC(c1c(F)cccc1Cl)C1=C(CC(C)(C)CC1=O)N2 (configuration not stated) |
| 580 | Cc1ccc2c(c1)NC(c1ccccc1C(F)(F)F)C1=C(CC3(CCCC3)CC1=O)N2 (single isomer, unassigned; (+)) |
